Measurements pooled from the literature.
Lines come from different studies, so protocols differ.
Target: Mitogen-activated protein kinase kinase kinase 9 (MAP3K9, Homo sapiens, UniProt P80192)

Compound	assay	conditions	endpoint	value
O=C(NCCCNc1nc(Nc2cccc(NC(=O)N3CCCC3)c2)ncc1C1CC1)C1CCC1	enzyme activity, inhibitor, radiometric	1 µM	remaining activity	31%
CCCOc1ccc([C@@H]2[C@@H](C(=O)O)[C@H](c3ccc4c(c3)OCO4)CN2CC(=O)Nc2c(CC)cccc2CC)cc1	cell-free assay, competition with immobilised ligand	1 µM	remaining binding	93%
Cc1nn(CC(F)(F)F)cc1Nc1nccc(NCCCNC(=O)C2CCC2)n1	enzyme activity, inhibitor, radiometric	1 µM	remaining activity	85%
CCOc1cc(-c2nncn2C)ccc1Nc1ncc2cc(C)nc(NCC(C)(C)C)c2n1	enzyme activity, inhibitor, FRET	1 µM	inhibition	38%
Cc1c(C(=O)O)cc(-c2ccc(C3CCNCC3)cc2)c2ccc(-c3ccc(C(F)(F)F)cc3)cc12	binding, competition with immobilised ligand	1 µM	remaining binding	92%
NS(=O)(=O)c1ccc(CNc2nc(Nc3cccc(CN4CCOCC4)c3)ncc2C2CC2)cc1	enzyme activity, inhibitor, radiometric	1 µM	remaining activity	72%
COc1cc2ncnc(Nc3ccc(Oc4ccccc4)cc3C)c2cc1OC	enzyme activity, inhibitor	1 µM	inhibition	9%
O=C(NCCCNc1nc(Nc2cccc(CN3CCOCC3)c2)ncc1C1CC1)C1CCC1	enzyme activity, inhibitor, radiometric	1 µM	remaining activity	19%
CNC(=O)c1cc(Oc2ccc(NC(=O)Nc3ccc(Cl)c(C(F)(F)F)c3)cc2)ccn1	enzyme activity, inhibitor	0.3 µM	inhibition	-6%
C[C@H](c1ccnc(Nc2nc3ccc(-c4cc(N(C)C)ncn4)cc3[nH]2)c1)N1CCN(C(=O)CC(F)(F)F)CC1	cell-free assay, competition with immobilised ligand	0.1 µM	remaining binding	100%
Cc1nn(CC(F)(F)F)cc1Nc1nccc(NCCc2cnc[nH]2)n1	enzyme activity, inhibitor, radiometric	1 µM	remaining activity	77%
CCCS(=O)(=O)Nc1ccc(F)c(C(=O)c2c[nH]c3ncc(-c4ccc(Cl)cc4)cc23)c1F	enzyme activity, inhibitor	1 µM	inhibition	< 10%
CCC(=O)N[C@H]1CC[C@@H](C(=O)N(C)c2ccc(-c3nc4ccccc4o3)cc2)C1	cell-free assay, competition with immobilised ligand	1 µM	remaining binding	100%
COc1cc(Nc2cnc(C#N)c(O[C@H](C)CN(C)C)n2)ncc1-c1cnn(C)c1	enzyme activity, inhibitor, radiometric	1 µM	remaining activity	92%
O=C1Nc2ccc(Cl)cc2C1=Cc1cc(Cl)c(O)c(Cl)c1	cell-free assay	0.5 µM	remaining signal	102%
Cc1cc(NC(=O)c2cccc3cc(-c4cccc5[nH]nc(N)c45)ccc23)ccc1F	enzyme activity, inhibitor	0.1 µM	activity vs control	96%
COc1cccc(CNC(=O)c2nc3scc(COCc4ccc(C(=O)O)cc4)c3c(=O)[nH]2)c1	cell-free assay, competition with immobilised ligand	1 µM	remaining binding	100%
Cn1c(=O)n(-c2ccc(C(C)(C)C#N)cc2)c2c3cc(-c4cnc5ccccc5c4)ccc3ncc21	enzyme activity, inhibitor	10 µM	remaining activity	67%
C#Cc1cccc(Nc2ncnc3cc(OCCOC)c(OCCOC)cc23)c1	cell-free assay	0.5 µM	remaining signal	111%
CN(c1ccnc(CNc2nc(Nc3ccc4c(c3)CC(=O)N4)ncc2C(F)(F)F)n1)S(C)(=O)=O	cell-free assay, competition with immobilised ligand	1 µM	remaining binding	41%
Cc1nn(CC(F)(F)F)cc1Nc1ncc(C2CC2)c(NCCCNC(=O)C2CCC2)n1	enzyme activity, inhibitor, radiometric	1 µM	remaining activity	78%
Cc1ccc(Nc2nccc(N(C)c3ccc4c(C)n(C)nc4c3)n2)cc1S(N)(=O)=O	enzyme activity, inhibitor	0.3 µM	inhibition	88%
CO[C@H]1CC[C@H](CNc2ccc(S(=O)(=O)NC(=O)c3ccc(N4CCN(CC5=C(c6ccc(Cl)cc6)CC(C)(C)CC5)CC4)cc3Oc3cnc4[nH]ccc4c3)cc2[N+](=O)[O-])CC1	cell-free assay, competition with immobilised ligand	1 µM	remaining binding	84%
NS(=O)(=O)c1ccc(CNc2nc(Nc3cccc(NC(=O)N4CCCC4)c3)ncc2Br)cc1	enzyme activity, inhibitor, radiometric	1 µM	remaining activity	30%
Oc1cccc(-c2nc(N3CCOCC3)c3oc4ncccc4c3n2)c1	cell-free assay	0.5 µM	remaining signal	103%
Nc1ncnc2occ(-c3ccc(NC(=O)Nc4cc(C(F)(F)F)ccc4F)cc3)c12	cell-free assay, inhibitor	20 µM	remaining signal	2%
c1ccc(CNc2nc(N3CCOc4ccccc43)nc3c2CCCC3)cc1	target engagement in cells, inhibitor, chemoproteomics	20 mM	inhibition	3.8%
O=C(Nc1cccc(Nc2ncc(Br)c(NCCc3cnc[nH]3)n2)c1)N1CCCC1	enzyme activity, inhibitor, radiometric	1 µM	remaining activity	5%
c1ccc(N2CCN(Cc3nc4ccccc4[nH]3)CC2)nc1	binding, competition with immobilised ligand	1 µM	remaining binding	100%
COc1cccc2c(NCc3ccccc3)nc(-n3c(N)nc4ccccc43)nc12	target engagement in cells, inhibitor, chemoproteomics	20 mM	inhibition	11.3%
